Experimental data taken from ChEMBL document CHEMBL1773060, “Two-step synthesis of novel, bioactive derivatives of the ubiquitous cofactor nicotinamide adenine dinucleotide (NAD)” (J Med Chem, 2011).
Activity calls are given as the source filed them. No cut-off for these calls is given here.

Columns and labels:
[1] = molecular target: T1, NAD-dependent protein deacetylase sirtuin-2 (Homo sapiens) (UniProt Q8IXJ6); assay: Inhibition of human recombinant N-terminally His6-tagged SIRT2 at 50 uM after 4 hrs by homogeneous fluorescent deacetylase assay
T1 sequence (whole entry): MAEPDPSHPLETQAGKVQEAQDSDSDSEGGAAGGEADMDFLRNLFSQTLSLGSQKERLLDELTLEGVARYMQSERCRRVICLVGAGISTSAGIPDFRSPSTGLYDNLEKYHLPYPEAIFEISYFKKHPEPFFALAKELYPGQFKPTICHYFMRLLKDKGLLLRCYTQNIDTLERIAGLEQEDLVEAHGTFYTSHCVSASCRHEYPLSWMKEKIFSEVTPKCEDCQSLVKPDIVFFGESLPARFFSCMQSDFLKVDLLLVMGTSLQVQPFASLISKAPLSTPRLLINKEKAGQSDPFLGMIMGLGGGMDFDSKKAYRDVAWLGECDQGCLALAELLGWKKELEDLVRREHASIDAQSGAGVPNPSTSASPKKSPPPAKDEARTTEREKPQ

[2] = molecular target: T2, NAD-dependent protein deacetylase sirtuin-1 (Homo sapiens) (UniProt Q96EB6); assay: Inhibition of human recombinant GST-tagged SIRT1 at 50 uM after 4 hrs by homogeneous fluorescent deacetylase assay
T2 sequence (whole entry): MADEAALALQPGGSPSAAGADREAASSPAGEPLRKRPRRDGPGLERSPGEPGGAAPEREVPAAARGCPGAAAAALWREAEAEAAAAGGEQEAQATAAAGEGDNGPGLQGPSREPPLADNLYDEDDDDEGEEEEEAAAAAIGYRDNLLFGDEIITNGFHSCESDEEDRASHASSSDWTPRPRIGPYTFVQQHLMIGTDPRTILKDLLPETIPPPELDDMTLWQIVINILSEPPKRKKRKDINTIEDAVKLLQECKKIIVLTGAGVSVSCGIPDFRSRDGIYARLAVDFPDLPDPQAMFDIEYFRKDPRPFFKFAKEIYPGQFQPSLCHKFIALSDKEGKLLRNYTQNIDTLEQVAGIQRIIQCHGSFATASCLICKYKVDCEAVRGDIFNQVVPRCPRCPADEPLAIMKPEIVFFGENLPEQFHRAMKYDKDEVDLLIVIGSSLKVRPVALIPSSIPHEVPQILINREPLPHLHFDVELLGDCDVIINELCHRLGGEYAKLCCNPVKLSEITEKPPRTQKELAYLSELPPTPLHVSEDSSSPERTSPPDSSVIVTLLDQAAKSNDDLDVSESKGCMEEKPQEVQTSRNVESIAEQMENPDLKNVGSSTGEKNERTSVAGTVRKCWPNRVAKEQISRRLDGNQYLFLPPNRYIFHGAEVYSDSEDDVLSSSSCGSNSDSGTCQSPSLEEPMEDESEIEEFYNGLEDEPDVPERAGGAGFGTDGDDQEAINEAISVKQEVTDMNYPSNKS

[3] = molecular target: T2, NAD-dependent protein deacetylase sirtuin-1 (Homo sapiens); assay: Activity at human recombinant GST-tagged SIRT1 assessed as conversion of acetyllysine substrate to 7-amino-4-methylcoumarin at 500 uM by fluorescence-based assay
[4] = molecular target: T1, NAD-dependent protein deacetylase sirtuin-2 (Homo sapiens); assay: Activity at human recombinant GST-tagged SIRT2 assessed as conversion of […] at 500 uM by fluorescence-based assay; details: in the assay text read “His6-tagged” for “GST-tagged”
Summary of the method: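 Analogues, with NAD for comparison, were supplied at 500 μM as cosubstrate in place of NAD, in 8.3% (v/v) DMSO. Reaction used Z-(Ac)Lys-AMC (10.5 μM), 4 h at 37 °C. Trypsin/nicotinamide development followed, then fluorescence at ex 390/em 460 nm. Conversion compared against a blank without cofactor.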

Structure (SMILES) | inhibition [1] | inhibition [2] | Activity [3] | Activity [4]
Nc1ncnc2c1nc(-c1ccccc1)n2[C@@H]1O[C@H](CO)[C@@H](O)[C@H]1O | < 10% | < 10% | – | –
Nc1ncnc2c1nc(Br)n2[C@@H]1O[C@H](COP(=O)(O)O)[C@@H](O)[C@H]1O | < 10% | < 10% | – | –
NC(=O)c1ccc[n+]([C@@H]2O[C@H](COP(=O)([O-])OP(=O)(O)OC[C@H]3O[C@@H](n4c(-c5ccc(Cl)cc5)nc5c(N)ncnc54)[C@H](O)[C@@H]3O)[C@@H](O)[C@H]2O)c1 | – | 30% | – | –
Nc1ncnc2c1nc(Br)n2[C@@H]1O[C@H](CO)[C@@H](O)[C@H]1O | 16% | < 10% | – | –
COc1ccc(-c2nc3c(N)ncnc3n2[C@@H]2O[C@H](COP(=O)(O)OP(=O)([O-])OC[C@H]3O[C@@H]([n+]4cccc(C(N)=O)c4)[C@H](O)[C@@H]3O)[C@@H](O)[C@H]2O)cc1 | – | 18% | – | –

Now from value to molecule:

inhibition [1] | inhibition [2] | Activity [3] | Activity [4] | Structure (SMILES)
– | 20% | – | – | Cc1ccc(-c2nc3c(N)ncnc3n2[C@@H]2O[C@H](COP(=O)(O)OP(=O)([O-])OC[C@H]3O[C@@H]([n+]4cccc(C(N)=O)c4)[C@H](O)[C@@H]3O)[C@@H](O)[C@H]2O)cc1
35% | 16% | – | – | NC(=O)c1ccc[n+]([C@@H]2O[C@H](COP(=O)([O-])OP(=O)(O)OC[C@H]3O[C@@H](n4c(-c5ccco5)nc5c(N)ncnc54)[C@H](O)[C@@H]3O)[C@@H](O)[C@H]2O)c1
– | 31% | – | – | NC(=O)c1ccc[n+]([C@@H]2O[C@H](COP(=O)([O-])OP(=O)(O)OC[C@H]3O[C@@H](n4c(Br)nc5c(N)ncnc54)[C@H](O)[C@@H]3O)[C@@H](O)[C@H]2O)c1
– | 17% | Active | Active | NC(=O)c1ccc[n+]([C@@H]2O[C@H](COP(=O)([O-])OP(=O)(O)OC[C@H]3O[C@@H](n4c(-c5ccccc5)nc5c(N)ncnc54)[C@H](O)[C@@H]3O)[C@@H](O)[C@H]2O)c1
